Converted amounts (≈) assume the structure as drawn.
Experiments:
[1] = […]
Summary of the method: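 Cells washed in low-Ca buffer (pH 7.4, 2 mM CaCl₂) with 0.625 mM probenecid. Glutamate ± compound added in 20 mM CaCl₂ buffer. Ca²⁺ fluorescence read; pEC50 is the mean of two experiments run in duplicate.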

[2] = Intrinsic clearance in rat liver microsomes; assay type: ADME, Microsome
[3] = Permeability from basolateral to apical side of human Caco-2 cells; assay type: ADME, cell-based; conditions: read-out: permeability
[4] = Volume of distribution at steady state in Wistar rat at 2 mg/kg, iv; assay type: ADME, organism-based; set-up: dose 2 mg/kg, route intravenous; conditions: in vivo, read-out: Vdss
[5] = Half life in Wistar rat at 2 mg/kg, iv; assay type: ADME, organism-based; set-up: dose 2 mg/kg, route intravenous; conditions: in vivo
[6] = Intrinsic clearance in human liver microsomes; assay type: ADME, Microsome
[7] = Permeability from apical to basolateral side of human Caco-2 cells; assay type: ADME, cell-based; conditions: read-out: permeability
[8] = Clearance in Wistar rat at 2 mg/kg, iv; assay type: ADME, organism-based; set-up: dose 2 mg/kg, route intravenous; conditions: in vivo
[9] = Aqueous solubility of the compound; assay type: physicochemical

Row | pEC50 [1] | other results | Structure (SMILES)
1 | 6.6 |  | O=C(Cn1nc(C(F)(F)F)c2c1CCCC2)Nc1sc2c(c1C(=O)N[C@@H]1CCNC1)CCCC2
2 | 6.4 | microsomal CLint [2]: 91 µL/min/mg | NC(=O)c1c(NC(=O)Cn2nc(C(F)(F)F)c3cnccc32)sc2c1CCCC2
3 | 5.5 |  | NC(=O)c1c(CO)csc1NC(=O)Cn1nc(C(F)(F)F)c2c1CCCC2
4 | 5.2 |  | CN(C)CCNC(=O)c1c(NC(=O)Cn2nc(C(F)(F)F)c3c2CCCC3)sc2c1CCCC2
5 | 6.5 |  | CCNC(=O)c1c(NC(=O)Cn2nc(C(F)(F)F)c3c2CCCC3)sc2c1CCCC2
6 | 7 |  | CS(=O)(=O)NCCNC(=O)c1c(NC(=O)Cn2nc(C(F)(F)F)c3c2CCCC3)sc2c1CCCC2
7 | 5.8 |  | NCCNC(=O)c1c(NC(=O)Cn2nc(C(F)(F)F)c3c2CCCC3)sc2c1CCCC2
8 | 6.1 |  | Cc1sc(NC(=O)Cn2nc(C(F)(F)F)c3c2CCCC3)c(C(N)=O)c1C
9 | 6.4 | Papp B→A [3]: 5.5 ×10⁻⁶ cm/s; microsomal CLint [2]: 77 µL/min/mg; Vd [4]: 3.8 L/kg; half-life [5]: 192 min; microsomal CLint [6]: 17 µL/min/mg; Papp A→B [7]: 3.4 ×10⁻⁶ cm/s; clearance [8]: 21 mL/min/kg | NCCCNC(=O)c1c(NC(=O)Cn2nc(C(F)(F)F)c3c2CCCC3)sc2c1CCCC2
10 | 5.3 |  | NC(=O)c1c(NC(=O)Cn2ccc(C(F)(F)F)n2)sc2c1CCCC2
11 | 5.8 |  | O=C(Cn1nc(C(F)(F)F)c2c1CCCC2)Nc1sc2c(c1C(=O)N[C@H]1CCNC1)CCCC2
12 | 6.2 |  | O=C(Cn1nc(C(F)(F)F)c2c1CCCC2)Nc1sc2c(c1C(=O)NC1CC1)CCCC2
13 | 5.8 | microsomal CLint [2]: 200 µL/min/mg; solubility [9]: < 1 µg/mL; microsomal CLint [6]: 174 µL/min/mg | NC(=O)c1c(NC(=O)Cn2nc(C(F)(F)F)cc2C(F)(F)F)sc2c1CCCC2
14 | 6.7 | microsomal CLint [6]: > 270 µL/min/mg | NC(=O)c1c(NC(=O)Cn2nc(C(F)(F)F)c3c2CCCC3)sc2c1CCOC2
15 | 5.7 |  | CNCCNC(=O)c1c(NC(=O)Cn2nc(C(F)(F)F)c3c2CCCC3)sc2c1CCCC2
16 | < 4.5 |  | NC(=O)c1c(NC(=O)Cn2c(C(F)(F)F)nc3ccccc32)sc2c1CCCC2
17 | 6.7 |  | NC(=O)c1c(NC(=O)Cn2nc(C(F)(F)F)c3c2CCCC3)sc2c1CCCC2
18 | 6.5 |  | O=C(Cn1nc(C(F)(F)F)c2c1CCCC2)Nc1sc2c(c1C(=O)NC1CNC1)CCCC2
19 | < 4.5 |  | Cc1cc(C)n(CC(=O)Nc2sc3c(c2C(N)=O)CCCC3)n1
20 | 5.2 | solubility [9]: 10 µg/mL (≈ 26.9 µM) | NC(=O)c1ccsc1NC(=O)Cn1nc(C(F)(F)F)c2c1CCCC2
21 | 7.3 |  | O=C(Cn1nc(C(F)(F)F)c2c1CCCC2)Nc1sc2c(c1C(=O)NCCO)CCCC2
22 | 6.2 |  | O=C(Cn1nc(C(F)(F)F)c2c1CCCC2)Nc1sc2c(c1C(=O)NCC1CNC1)CCCC2
23 | 6.2 |  | CCc1c(C)sc(NC(=O)Cn2nc(C(F)(F)F)c3c2CCCC3)c1C(N)=O
24 | 5.3 |  | NC(=O)c1c(NC(=O)Cn2nc(C(F)(F)F)c3c2CCCC3)sc2c1CCNC2
25 | 5.9 |  | NCCCCNC(=O)c1c(NC(=O)Cn2nc(C(F)(F)F)c3c2CCCC3)sc2c1CCCC2

From ChEMBL document CHEMBL1255564, “A novel series of positive modulators of the AMPA receptor: discovery and structure based hit-to-lead studies” (Bioorg Med Chem Lett, 2010)
